Laboratory results reported in ChEMBL document CHEMBL3797062, “Diterpenes from the Trunk of Abies holophylla and Their Potential Neuroprotective and Anti-inflammatory Activities” (J Nat Prod, 2016).
Calls of active or inactive are those of the source. The rule behind the calls is not given here.

Tests used:
[1] = Cytotoxicity in human HCT116 cells by SRB assay; format: functional, cell-based; conditions: HCT-116
[2] = Cytotoxicity in human SKOV3 cells by SRB assay; format: functional, cell-based; conditions: SK-OV-3
[3] = test system: C6; experiment: Neuroprotective activity in rat C6 cells assessed as induction of NGF release at 20 uM after 24 hrs by ELISA; format: functional
Outline: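 C6 glioma cells seeded at 1 × 10^5 cells/well. After 24 h, treated with compound at 20 μM in serum-free DMEM for a further 24 h. NGF secreted into the conditioned medium quantified by ELISA and expressed as % of untreated control (100%). 6-Shogaol positive control. Means ± SD of three independent experiments run in triplicate.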

[4] = test system: A549; experiment: Cytotoxicity in human A549 cells by SRB assay; format: functional, cell-based
[5] = test system: SK-MEL-2; experiment: Cytotoxicity in human SK-MEL-2 cells by SRB assay; format: functional, cell-based
[6] = Cytotoxicity in rat C6 cells assessed as cell viability at 20 uM after 24 hrs by MTT assay; format: cell-based; conditions: read-out: Activity
Outline: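 C6 glioma cells seeded at 1 × 10^5 cells/well. After 24 h, switched to serum-free DMEM with compound at 20 μM for a further 24 h. Viability by MTT, expressed as % of untreated control. Means ± SD of three independent experiments.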

[7] = test system: BV-2; experiment: (§1) Antiinflammatory activity in mouse BV2 cells assessed as inhibition of LPS-induced NO production after 24 hrs by Griess assay; format: functional, cell-based
Outline: (§2)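 BV2 microglia seeded at 4 × 10^4 cells/well, given compound at various concentrations with LPS (100 ng/mL), incubated 24 h. Nitrite in the medium read with Griess reagent (0.1% N-1-naphthylethylenediamine dihydrochloride, 1% sulfanilamide in 5% phosphoric acid, equal volume of supernatant), absorbance at 570 nm after 10 min. Sodium nitrite standard curve. IC50 derived. L-NMMA positive control.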

[8] = Cytotoxicity in LPS-activated mouse BV2 cells assessed as cell viability at 20 uM after 24 hrs by MTT assay; format: cell-based; conditions: bv-2, 24 h
Outline: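 Mouse microglial BV2 cells were seeded at 4 × 10^4 cells/well, treated with or without compound, stimulated with LPS (100 ng/mL), and incubated for 24 h. Viability was read by MTT assay, as the reduction of yellow MTT to purple formazan by viable cells.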

[9] = as §1; format: functional, cell-based; conditions: BV-2, 24 h; outline: as §2
[10] = test system: C6 (Rattus norvegicus); experiment: Neuroprotective activity in rat C6 glioma cells assessed as induction of NGF release at 20 uM for 24 hrs

Row | SMILES | IC50 [1] [µM] | IC50 [2] [µM] | Activity [3] [%] | IC50 [4] [µM] | IC50 [5] [µM] | viability at 24 h, 20 µM [6] [%] | inhibition [7] | Activity [8] | IC50 [9] [µM] | Activity [10] [%]
1 | CC(C)c1ccc2c(c1)[C@@H](O)C[C@H]1[C@](C)(C(=O)O)CCC[C@]21C | > 10 | > 10 | 165.1 | > 10 | > 10 | 96.2 | inactive |  |  | 
2 | CC(C)[C@]12O[C@H]1C[C@H]1C(=CC[C@@H]3[C@]1(C)CCC[C@@]3(C)C(=O)O)[C@H]2O | > 10 | > 10 | 193.9 | > 10 | > 10 | 73.1 | inactive |  |  | 
3 | CC(C)[C@@]12C=C3[C@H](O)C[C@H]4[C@](C)(C(=O)O)CCC[C@]4(C)[C@]3(CC1)OO2 | > 10 | > 10 | 154.3 | > 10 | > 10 | 127 | inactive |  |  | 
4 | CC(C)C1=C[C@@]2(O)CC[C@@H]3[C@](C)(CCC[C@@]3(C)C(=O)O)[C@H]2CC1=O | > 10 | > 10 | 166.1 | > 10 | > 10 | 91.2 |  | Non-toxic | 56.1 | 
5 | CC(C)c1ccc2c(c1)[C@H](O)C[C@H]1[C@](C)(CO)CCC[C@]21C | > 10 | > 10 | 177.1 | > 10 | > 10 | 89.3 | inactive |  |  | 
6 | CC(C)c1ccc2c(c1)[C@H](O)C[C@H]1[C@](C)(C(=O)O)CCC[C@]21C | > 10 | > 10 | 204.3 | > 10 | > 10 | 101 | inactive |  |  | 
7 | CC(C)(O)[C@]12O[C@H]1C[C@@H]1[C@@]3(C)CCC[C@@](C)(C(=O)O)[C@@H]3CC[C@@]13O[C@H]32 | > 10 | > 10 |  | > 10 | > 10 |  | inactive |  |  | 
8 | CC(C)(O)c1ccc2c(c1)C(=O)C[C@H]1[C@](C)(C(=O)O)CCC[C@]21C | > 10 | > 10 | 161.7 | > 10 | > 10 | 94.6 | inactive |  |  | 
9 | CC(C)c1ccc2c(c1)C(=O)C[C@H]1[C@](C)(C(=O)O)CCC[C@]21C | > 10 | > 10 | 201.8 | > 10 | > 10 | 104 | inactive |  |  | 
10 | CC(C)[C@]12C=C3[C@H](O)C[C@H]4[C@](C)(C(=O)O)CCC[C@]4(C)[C@@]3(CC1)OO2 | > 10 | > 10 |  | > 10 | > 10 |  | inactive |  |  | 
11 | CC(C)(O)[C@]12O[C@H]1C[C@@H]1[C@@]3(C)CCC[C@@](C)(C(=O)O)[C@@H]3CC[C@@]1(O)[C@H]2O | > 10 | > 10 |  | > 10 | > 10 |  | inactive |  |  | 
12 | CO[C@H]1C(=O)C2=C[C@@](O)(C(C)C)CC[C@@H]2[C@@]2(C)CCC[C@@](C)(C(=O)O)[C@H]12 | > 10 | > 10 | 170.2 | > 10 | > 10 | 96.2 | inactive |  |  | 
13 | CC(C)c1ccc2c(c1)CC[C@H]1[C@](C)(C(=O)O)CCC[C@]21C [DEHYDROABIETIC ACID] | > 10 | > 10 | 170.2 | > 10 | > 10 | 92.3 | inactive |  |  | 
14 | CO[C@@]1(C(C)C)C=C2[C@H](O)C[C@@H]3[C@](C)(CCC[C@@]3(C)C(=O)O)[C@H]2CC1 | > 10 | > 10 | 169.4 | > 10 | > 10 | 78.1 | inactive |  |  | 
15 | CCCCC/C=C/C(=O)CCc1ccc(O)c(OC)c1 [SHOGAOL] |  |  |  |  |  | 119 |  |  |  | 141.8
16 | CC(C)C1=C[C@@]23CC[C@@H]4[C@](C)(CCC[C@@]4(C)C(=O)O)[C@H]2C[C@@H]1OO3 | > 10 | > 10 | 153 | > 10 | > 10 | 102 | inactive |  |  | 
17 | CC(C)[C@@]12CC[C@@H]3[C@@]4(C)CCC[C@@](C)(C(=O)O)[C@@H]4CC(=O)[C@]3(O)[C@@H]1O2 | > 10 | > 10 | 155 | > 10 | > 10 | 91.4 | inactive |  |  | 
18 | CO[C@]12C(=O)C[C@@H]3[C@](C)(CCC[C@@]3(C)C(=O)O)[C@H]1CC[C@@]1(C(C)C)O[C@@H]21 | > 10 | > 10 |  | > 10 | > 10 |  | inactive |  |  | 
19 | CC(C)(O)[C@]12O[C@H]1C[C@H]1C(=CC[C@@H]3[C@]1(C)CCC[C@@]3(C)C(=O)O)[C@H]2O | > 10 | > 10 | 158.6 | > 10 | > 10 | 92.5 | inactive |  |  | 
20 | CO[C@@]1(C(C)C)C=C2C(=O)C[C@@H]3[C@](C)(CCC[C@@]3(C)C(=O)O)[C@H]2CC1 | > 10 | > 10 |  | > 10 | > 10 |  | inactive |  |  | 
21 | CC(C)[C@]12C=C3C(=O)C[C@H]4[C@](C)(C(=O)O)CCC[C@]4(C)[C@@]3(CC1)OO2 | > 10 | > 10 |  | > 10 | > 10 |  |  | Non-toxic | 30.1 | 
22 | CC(C)c1ccc2c(c1)[C@H](O)C[C@H]1C(C)(C)CCC[C@]21C | > 10 | > 10 |  | > 10 | > 10 |  | inactive |  |  | 
23 | CC(C)[C@]1(O)C=C2C(=O)C[C@@H]3[C@](C)(CCC[C@@]3(C)C(=O)O)[C@H]2CC1 | > 10 | > 10 | 175.6 | > 10 | > 10 | 94.5 | inactive |  |  | 
24 | CC(C)[C@]12O[C@H]1CC1=C(CC[C@H]3[C@](C)(C(=O)O)CCC[C@]13C)[C@H]2O | > 10 | > 10 |  | > 10 | > 10 |  | inactive |  |  | 
25 | COc1cc([C@@H]2c3cc4c(cc3[C@@H](O[C@@H]3O[C@@H]5CO[C@@H](C)O[C@H]5[C@H](O)[C@H]3O)[C@H]3COC(=O)[C@H]23)OCO4)cc(OC)c1O [ETOPOSIDE] | 1 | 2.6 |  | 1.4 | 1.5 |  |  |  |  | 
26 | CC(C)(O)c1ccc2c(c1)CC[C@H]1[C@](C)(C(=O)O)CCC[C@]21C | > 10 | > 10 | 152.9 | > 10 | > 10 | 94.3 | inactive |  |  | 
27 | CC(C)c1ccc2c(c1)[C@H](O)C[C@H]1[C@](C)(COC(=O)CCC(=O)O)CCC[C@]21C [ABIESADINE F] | > 10 | > 10 | 142.2 | > 10 | > 10 | 98.2 | inactive |  |  | 
28 | CC(=O)OC[C@]1(C)CCC[C@]2(C)c3ccc(C(C)(C)O)cc3CC[C@@H]12 | > 10 | > 10 | 171.3 | > 10 | > 10 | 85.5 | inactive |  |  | 
29 | CC(C)[C@]12C=C3CC[C@H]4[C@](C)(C(=O)O)CCC[C@]4(C)[C@@]3(CC1)OO2 | > 10 | > 10 | 175.9 | > 10 | > 10 | 109 |  | Non-toxic | 57.3 | 
30 | CC(C)[C@]12O[C@H]1C[C@@H]1[C@@]3(C)CCC[C@@](C)(C(=O)O)[C@@H]3CC[C@@]1(O)[C@H]2O | > 10 | > 10 |  | > 10 | > 10 |  | inactive |  |  | 
